The list is not random: actives were taken first. Their share in the collection is about 4.3%.
Yeast growth inh: yeast BB579 growth reduction in restrictive medium; S. cerevisiae BB579 growth, OD615, 48 h; inhibition, % at 10 µM; 0.51% of 140,000 active;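 active = inhibition above a set limit, 3 SD over the mean compound inhibition, cut at about 44% in these data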
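test system = yeast BB579 (DeaD) | buffer or medium = restrictive CSMM-D medium | doses = single compound dose of 10 µM, 0.25% DMSO final | times = 4 h preincubation and 48 h exposure at 30 °C | technique = culture absorbance at 615 nm | benchmarks = amphotericin B 10 µg/mL, positive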
WT yeast gro inh: growth inhibition of WT yeast, mitochondrial fusion screen; inhibition, % at 10 µM; 2.1% of 190,000 active; mitochondrial fusion phenotypic screen, WT strain; in the data active = inhibition above about 58%; tested in S. cerevisiae
Yeast lifespan up: extends the lifespan of yeast; S. cerevisiae growth with nicotinamide, OD615; deaD strain in restrictive glucose medium; AID 775; 0.68% of 130,000 active; inhibition of the nicotinamide effect, % at 10 µM;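 active = inhibition above a set limit, placed 3 SD over the median of all compounds, cut at about 26% in these data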;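 note: 0% = nicotinamide-treated wells and 100% = cells grown without nicotinamide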
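assay system = DeaD-strain S. cerevisiae | buffer or medium = restrictive glucose medium | reagent = 1.5 mM nicotinamide | compound = 10 µM single point, 0.25% DMSO | incubation = 48 h compound exposure at 30 °C, humidified | signal = OD615 measurement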
RAM inhibit: blocks the yeast RAM network. inhibition, % at 50 µM. S. cerevisiae dse1pr::URA3 reporter, 5-FOA growth OD615, 2 d; analog-sensitive cbk1-as2 kinase mutant strain. 1.8% of 190,000 active;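 active = inhibition above a set limit, 3 SD over mean compound inhibition, cut at about 8.4% in these data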;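 note: 0% = DMSO-only wells with no growth and 100% = 10 µM 1-NA-PP1 full growth; inhibition rescues growth on 5-FOA so higher OD means more RAM inhibition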
Numbers without * were called inactive.

How did Cc1ccc(-n2nnnc2SCc2ccccn2)cc1C do in these assays?
Yeast growth inh: 6; Yeast lifespan up: -6; RAM inhibit: 0

Results for Clc1ccc2nnnc(-c3ccccc3)c2c1 ?
Yeast growth inh: 46*; WT yeast gro inh: -12; Yeast lifespan up: 3; RAM inhibit: 0

How did COc1ccc(Cn2c(C3CC3)nc3ccc(NC(C)=O)cc3c2=O)cc1 do in these assays?
Yeast growth inh: -42; WT yeast gro inh: 24; Yeast lifespan up: 6; RAM inhibit: 10*

What do the screens show for `COc1ccc(OCC(O)CNCc2ccco2)cc1` (centres undefined)?
Yeast growth inh: -24; WT yeast gro inh: 72*; Yeast lifespan up: -10; RAM inhibit: 0

How did Cc1c(C(=O)Nc2ccc(OCc3ccccc3)cc2)cccc1[N+](=O)[O-] do in these assays?
Yeast growth inh: -55; WT yeast gro inh: 0; Yeast lifespan up: -11; RAM inhibit: 5

Results for CCC(=O)NC(=S)Nc1ccccc1C(=O)OC ?
Yeast growth inh: 9; WT yeast gro inh: 20; Yeast lifespan up: -6; RAM inhibit: 4

How did O=C(c1n[nH]c2ccccc12)N1CCN(S(=O)(=O)c2ccc3ccccc3c2)CC1 do in these assays?
Yeast growth inh: -27; WT yeast gro inh: 77*; Yeast lifespan up: -6; RAM inhibit: 5

How did COc1cccc(Nc2c3c(nc4c(-c5ccccc5)c(C)nn24)CCC3)c1 do in these assays?
Yeast growth inh: -29; WT yeast gro inh: 67*; Yeast lifespan up: 3; RAM inhibit: 1

What do the screens show for `CCCc1ccc(-c2cc(C(=O)N/N=C/c3ccc([N+](=O)[O-])o3)c3ccccc3n2)cc1`?
Yeast growth inh: -33; WT yeast gro inh: 63*; Yeast lifespan up: -9; RAM inhibit: 1

How did COc1ccc(Cl)c(NCCC(=O)O)c1 do in these assays?
Yeast growth inh: -20; WT yeast gro inh: -4; Yeast lifespan up: -6; RAM inhibit: -1

Results for Cc1cccc(NC(=S)NCC(C)CSc2ccc(Cl)cc2)c1 (centres undefined) ?
WT yeast gro inh: 82*; RAM inhibit: 8.9*

What do the screens show for `O=C(NCc1ccco1)C(=O)c1cn(CC(=O)N2CCCCC2)c2ccccc12`?
WT yeast gro inh: -2; RAM inhibit: 0

How did COc1ccccc1N/C(N)=N/c1nc(CSc2nc3ccccc3s2)cc(=O)[nH]1 do in these assays?
Yeast growth inh: -20; WT yeast gro inh: 5; Yeast lifespan up: 1; RAM inhibit: 3

What do the screens show for `COc1ccc(C=O)cc1COc1ccc(F)cc1F`?
Yeast growth inh: -58; WT yeast gro inh: 17; Yeast lifespan up: -11; RAM inhibit: 1

Results for O=C1c2ccccc2C(=O)N1c1ncc(Cc2ccc(Cl)cc2)s1 ?
Yeast growth inh: -2; WT yeast gro inh: 1; Yeast lifespan up: 47*; RAM inhibit: 5

How did O=S(=O)(NCCn1ccc2ccccc21)c1ccccc1 do in these assays?
Yeast growth inh: -15; WT yeast gro inh: -2; Yeast lifespan up: -6; RAM inhibit: 1

Results for O=C(COC(=O)c1ccc([N+](=O)[O-])s1)Nc1ncc(C(F)(F)F)cc1Cl ?
Yeast growth inh: -22; WT yeast gro inh: 82*; Yeast lifespan up: 7; RAM inhibit: -1

How did CCCC[n+]1c(-c2ccc(Cl)cc2Cl)csc1Nc1ccccc1 do in these assays?
Yeast growth inh: -25; WT yeast gro inh: 68*; Yeast lifespan up: 32*; RAM inhibit: 0

How did Cc1ccc(NCC(=O)N/N=C/c2cccc(Oc3ccccc3)c2)cc1 do in these assays?
Yeast growth inh: -26; WT yeast gro inh: 39; Yeast lifespan up: -6; RAM inhibit: 10*

How did CCn1c(=O)c(C(=O)NCc2cccnc2)c(O)c2ccccc21 do in these assays?
Yeast growth inh: -34; WT yeast gro inh: 23; Yeast lifespan up: 17; RAM inhibit: 0

Results for CCC(C)C(NC(=O)/C(=C\c1ccccc1)NC(=O)c1ccc(OC)cc1)C(=O)O (centres undefined) ?
WT yeast gro inh: -10; RAM inhibit: -1

How did NNC(=O)c1cccc(COc2cccc(Br)c2)c1 do in these assays?
Yeast growth inh: -8; WT yeast gro inh: 73*; Yeast lifespan up: -20; RAM inhibit: 0

Results for Cc1cc(C)cc(C(=O)NCC(=O)OCC(=O)NCc2ccco2)c1 ?
WT yeast gro inh: -2; RAM inhibit: 1

What do the screens show for `CCN(CC)S(=O)(=O)c1cccc(NC(=O)c2cncc(Br)c2)c1`?
WT yeast gro inh: 24; RAM inhibit: 0

What do the screens show for `O=C(O)CCCC(=O)N1CCc2cc(S(=O)(=O)NCc3ccc(F)cc3)ccc21`?
WT yeast gro inh: 0; RAM inhibit: 1

From PubChem
